Screens (PubChem BioAssay)
Compounds with a hit are over-represented: about 2.1% of the library has one in this group of screens.
Runt-SMMHC FRET – inhibitors of human RUNX1 Runt domain binding to CBFb-SMMHC; Q01196+Q13951; Cerulean-Runt/Venus-CBFb-SMMHC FRET ratio 530/480, 1 h; inhibition, % at 20 µM; actives 0.74% (n = 220,000);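 active = mean inhibition across duplicate retests at 20 µM reaching about 50%, limit read from the data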;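 also: 0% = DMSO wells and 100% = wells with excess untagged CBFb-SMMHC; inhibitors lower the FRET ratio by blocking Runt binding to CBFb-SMMHC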
p97 ATPase inh – blocks human p97 ATPase activity. P55072. recombinant p97 ATPase, Kinase-Glo ATP luminescence, 3 h. inhibition, % at 8 µM. actives 0.42% (n = 220,000). AID 1481; in the data active = inhibition above about 15%;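 also: 0% = DMSO vehicle and 100% = wells lacking enzyme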
Target sequence (P55072 whole entry, looked up): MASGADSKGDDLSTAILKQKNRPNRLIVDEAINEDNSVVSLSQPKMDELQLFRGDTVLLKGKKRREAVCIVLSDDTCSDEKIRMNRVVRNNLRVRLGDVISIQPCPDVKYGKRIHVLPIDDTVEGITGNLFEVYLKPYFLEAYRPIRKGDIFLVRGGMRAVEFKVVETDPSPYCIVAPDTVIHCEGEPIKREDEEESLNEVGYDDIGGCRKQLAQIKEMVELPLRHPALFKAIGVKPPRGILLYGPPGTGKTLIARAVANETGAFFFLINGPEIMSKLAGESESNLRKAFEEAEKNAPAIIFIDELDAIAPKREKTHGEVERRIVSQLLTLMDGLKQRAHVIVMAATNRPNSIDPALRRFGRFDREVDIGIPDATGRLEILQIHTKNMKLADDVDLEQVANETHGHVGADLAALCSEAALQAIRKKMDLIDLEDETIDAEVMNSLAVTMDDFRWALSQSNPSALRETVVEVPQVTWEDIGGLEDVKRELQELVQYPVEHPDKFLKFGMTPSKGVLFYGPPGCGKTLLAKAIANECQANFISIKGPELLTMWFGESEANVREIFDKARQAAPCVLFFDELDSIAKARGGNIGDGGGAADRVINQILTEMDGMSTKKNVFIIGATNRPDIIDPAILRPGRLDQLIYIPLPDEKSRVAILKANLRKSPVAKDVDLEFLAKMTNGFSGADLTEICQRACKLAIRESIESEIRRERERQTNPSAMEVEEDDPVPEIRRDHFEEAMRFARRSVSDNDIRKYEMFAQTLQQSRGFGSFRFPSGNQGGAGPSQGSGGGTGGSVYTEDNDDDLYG
RanGTP-Impb inh – inhibitors of RanGTP-importin-beta interaction, primary screen, biochemical, FRET, CFP-Ran, YFP-importin-beta, homogeneous; cell-free CFP-Ran/YFP-importin-beta FRET ratio; actives 1.1% (n = 300,000); inhibition, % (concentration not given with the values);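 active = more than half of the replicate wells show a fall in the fluorescence ratio signal beyond about 16%, limit read from the data, passing the limit was not always enough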;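 also: 0% = DMSO wells and 100% = Ran loaded with GDP instead of GTP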
Hck-Nef inh – human Hck-Nef kinase inhibition; P08631; Recombinant Hck-YEEI plus Nef, Z-Lyte FRET kinase assay; inhibition, % at 20 µM; actives 0.68% (n = 220,000); AID 463187;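 active = Hck-Nef kinase inhibition above about 50%, limit read from the data; inactive = inhibition below that limit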;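 also: 0% = DMSO with Hck plus Nef and 100% = Hck alone without Nef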
Runt-CBFb FRET – Runt domain-CBFb interaction inhibition. inhibition, % at 20 µM. Q01196+Q13951. actives 0.46% (n = 220,000). Cerulean-Runt/Venus-CBFb FRET ratio 530/480, 1 h;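 active = inhibition over about 50% at 20 µM in the single-dose screen, limit read from the data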;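 also: 0% = DMSO wells and 100% = excess unlabeled CBFb competitor control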
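Assay system: Cerulean-Runt domain fusion protein, energy donor; Signal: fluorescence energy transfer, 422 nm excitation, 530/480 nm emission; Timing: 1 h compound exposure, room temperature; Control set: unlabeled CBFb; Medium: Tris buffer pH 7.5 with salts and BSA; Compound: single test concentration of 20 µM, 1% DMSO final; Probe or stimulus: Venus-CBFb 100 nM.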
TbHK1 inh – T. brucei hexokinase 1 inhibition | recombinant TbHK1, G6PDH-coupled NADH A340 | inhibition, % at 10 µM | actives 0.11% (n = 220,000) | AID 1430;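 active = inhibition of 50% or more in the single-dose primary screen; inactive = inhibition below 50%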
* = called active by the depositor.

What do the screens show for `CCn1c(SCc2nc(-c3ccc(OC)c(OC)c3)no2)nnc1-c1cccs1`?
Runt-SMMHC FRET: -5; p97 ATPase inh: -1; RanGTP-Impb inh: inconclusive; Hck-Nef inh: 2; Runt-CBFb FRET: -3; TbHK1 inh: -3

What do the screens show for `CCC(=O)NC(Nc1sc2c(c1C(=O)OC)CCN(C)C2)(C(F)(F)F)C(F)(F)F`?
Runt-SMMHC FRET: 61*; p97 ATPase inh: -5; RanGTP-Impb inh: 66*; Hck-Nef inh: 6; Runt-CBFb FRET: 34; TbHK1 inh: -5

What do the screens show for `N#CC1=C(N)Oc2cc3ccccc3cc2C1c1cccs1` (stereo unspecified)?
Runt-SMMHC FRET: -10; p97 ATPase inh: 0; RanGTP-Impb inh: -2; Hck-Nef inh: -3; Runt-CBFb FRET: -7; TbHK1 inh: 0

How did CCN(CC)c1ccc(C=C2C(=O)OC3(CCCCC3)OC2=O)cc1 do in these assays?
Runt-SMMHC FRET: -24; p97 ATPase inh: 2; RanGTP-Impb inh: inconclusive; Hck-Nef inh: 14; Runt-CBFb FRET: -6; TbHK1 inh: -3

How did CC(=O)Nc1ccc(S(=O)(=O)NCc2ccc3c(c2)cc(C)n3C)cc1 do in these assays?
Runt-SMMHC FRET: -26; p97 ATPase inh: 17*; RanGTP-Impb inh: -3; Hck-Nef inh: 0; Runt-CBFb FRET: -17; TbHK1 inh: -5

How did Cn1c(CNC(=O)CNC(=O)c2cccc(F)c2)cc(=O)n(C)c1=O do in these assays?
RanGTP-Impb inh: -2

How did COc1ccccc1C(=O)NC(=S)NNC(=O)c1sc2ccccc2c1Cl do in these assays?
Runt-SMMHC FRET: -4; p97 ATPase inh: -2; RanGTP-Impb inh: 49*; Hck-Nef inh: 0; Runt-CBFb FRET: 0; TbHK1 inh: 4

How did O=C(N/N=C/c1c[nH]c2ccccc12)c1ccc2c(c1)OCCO2 do in these assays?
Runt-SMMHC FRET: 1; p97 ATPase inh: 10; RanGTP-Impb inh: 1; Hck-Nef inh: 14; Runt-CBFb FRET: -3; TbHK1 inh: -97

Results for CCN1CCN(c2nc3ccccc3nc2C(C#N)S(=O)(=O)c2ccc(C)cc2)CC1 (stereo unspecified) ?
Runt-SMMHC FRET: 17; p97 ATPase inh: 0; RanGTP-Impb inh: 82*; Hck-Nef inh: -1; Runt-CBFb FRET: 1; TbHK1 inh: -18

Results for C=CCc1c(O)c(CC)cc2c(C)cc(=O)oc12 ?
Runt-SMMHC FRET: 80*; p97 ATPase inh: -7; RanGTP-Impb inh: 62*; Hck-Nef inh: 106*; Runt-CBFb FRET: 47; TbHK1 inh: -21

What do the screens show for `O=C1/C(=C/N(C(=O)c2ccco2)c2ccc(Cl)cc2)Sc2ccccc21`?
Runt-SMMHC FRET: 75*; p97 ATPase inh: 2; RanGTP-Impb inh: 10; Hck-Nef inh: 6; Runt-CBFb FRET: 21; TbHK1 inh: 2

How did CN1CCc2nc(NC(=O)c3cccc(OC(F)F)c3)sc2C1 do in these assays?
Runt-SMMHC FRET: 69*; p97 ATPase inh: -3; RanGTP-Impb inh: 19*; Hck-Nef inh: 8; Runt-CBFb FRET: 23; TbHK1 inh: -32

Results for CCN(CC)CCCNC(=O)c1ccc(N2CCCCC2)c(NS(=O)(=O)c2ccc(C)cc2)c1 ?
Runt-SMMHC FRET: -4; p97 ATPase inh: 2; RanGTP-Impb inh: 3; Hck-Nef inh: 27; Runt-CBFb FRET: 3; TbHK1 inh: -4

Results for O=C1NC(=S)S/C1=C\c1coc2ccc(O)cc2c1=O ?
Runt-SMMHC FRET: -1; p97 ATPase inh: 11; RanGTP-Impb inh: -1; Hck-Nef inh: 53*; Runt-CBFb FRET: 0; TbHK1 inh: 9

What do the screens show for `CN1CCN(C(=O)c2ccc(CSc3nc4ccncc4n3Cc3ccc(F)cc3)cc2)CC1`?
Runt-SMMHC FRET: 7; p97 ATPase inh: 16*; RanGTP-Impb inh: inconclusive; Hck-Nef inh: -1; Runt-CBFb FRET: -1; TbHK1 inh: -3

What do the screens show for `Nc1cccc2c1C(=O)N(C(=O)/C=C/c1cccc(F)c1)C2=O`?
Runt-SMMHC FRET: 90*; p97 ATPase inh: 2; RanGTP-Impb inh: 27*; Hck-Nef inh: 16; Runt-CBFb FRET: -42; TbHK1 inh: -16

How did Cc1ccc(NC(=S)NCc2ccc(Cl)cc2)c(C)c1 do in these assays?
RanGTP-Impb inh: 3

Results for Cn1c(C(=O)NCC2CCCO2)cc2c(=O)n(C)c3ccccc3c21 (stereo unspecified) ?
Runt-SMMHC FRET: -2; p97 ATPase inh: 1; RanGTP-Impb inh: -2; Hck-Nef inh: 1; Runt-CBFb FRET: 0; TbHK1 inh: -8

What do the screens show for `Cc1cccnc1NC(=O)c1ccc(OCc2c(C)noc2C)cc1`?
RanGTP-Impb inh: 3

How did CCCc1cc(=O)oc2c3c(c(Cl)cc12)OCN(CCCO)C3 do in these assays?
RanGTP-Impb inh: 62*

How did O=C(NCCO)c1ccc2nc(-c3ccco3)c(-c3ccco3)nc2c1 do in these assays?
Runt-SMMHC FRET: -18; p97 ATPase inh: 14; RanGTP-Impb inh: 3; Hck-Nef inh: -4; Runt-CBFb FRET: 6; TbHK1 inh: 8

How did CCCCC1=CC2=CC(=O)C(C)(OC(=O)c3cnc4ccccc4n3)C(=O)C2=CO1 (stereo unspecified) do in these assays?
Runt-SMMHC FRET: -47; RanGTP-Impb inh: -42; Hck-Nef inh: 65*; Runt-CBFb FRET: -26; TbHK1 inh: -15

How did COc1cc2c3nnc(-c4ccccc4)c-3cn(Cc3ccc(F)cc3)c2cc1OC do in these assays?
Runt-SMMHC FRET: 40; p97 ATPase inh: 2; RanGTP-Impb inh: 35*; Hck-Nef inh: 7; Runt-CBFb FRET: 13; TbHK1 inh: -4

How did Cc1cccc(NS(=O)(=O)c2ccc3c(c2)oc(=O)n3C)c1C do in these assays?
RanGTP-Impb inh: 1

How did Cc1ccc(SC(CC(=O)c2ccc(F)cc2)C(=O)O)cc1 (stereo unspecified) do in these assays?
RanGTP-Impb inh: 1

How did CCn1c2ccccc2c2cc(NC(=O)CSc3nnc(-c4ccccc4)o3)ccc21 do in these assays?
Runt-SMMHC FRET: 2; p97 ATPase inh: 7; RanGTP-Impb inh: 0; Hck-Nef inh: 9; Runt-CBFb FRET: 1; TbHK1 inh: -20

How did CCOC(=O)N1CCN(Cc2cc(Cl)c3cccnc3c2O)CC1 do in these assays?
Runt-SMMHC FRET: -6; p97 ATPase inh: -3; RanGTP-Impb inh: 44*; Hck-Nef inh: 17; Runt-CBFb FRET: 4; TbHK1 inh: -13

Results for COc1cccc2c(=O)c3c(cnn3C)n(C)c12 ?
Runt-SMMHC FRET: 62*; p97 ATPase inh: 2; RanGTP-Impb inh: 126*; Hck-Nef inh: 88*; Runt-CBFb FRET: 17; TbHK1 inh: -3

How did CSc1ccc(/C=C(\C(=O)O)c2ccc(S(=O)(=O)N3CCCCC3)s2)cc1 do in these assays?
Runt-SMMHC FRET: 26; p97 ATPase inh: -6; RanGTP-Impb inh: 45*; Hck-Nef inh: 2; Runt-CBFb FRET: 9; TbHK1 inh: -12
